Reference: the RNAGym collection of RNA variant scans (doi:10.1126/science.aae0568)
Fewer inactive variants are shown than the library holds.

B1: tRNA (parent)
chain: GUUCCGUUGGCGUAAUGGUAACGCGUCUCCCUCCUAAGGAGAAGACUGCGGGUUCGAGUCCCGUACGGAACG

Variants of: B1
Assay: yeast fitness relative to wild type (ratio to wild type); higher = fitter; tRNA-Arg(CCU), competitive growth, 37 C, YPD
Summary of the method: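 Variants of the tRNA-Arg(CCU) gene, chemically synthesised with a 3% per-site mutation rate at 69 sites, were placed at the native genomic locus in Saccharomyces cerevisiae. The pooled strains were competed in YPD at 37°C for 24 hours in six parallel replicates. Gene amplicons from the start population and from each end population were read by 100-nucleotide paired-end sequencing. Darwinian fitness relative to wild type came from changes in genotype frequencies; genotypes needed ≥ 100 starting reads, and estimates < 0.5 were set to 0.5.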

Row | Variant | yeast fitness
1 | GUUCUGUUGACGUAAUGGUCACGCGUCUCCCUCCUAAGGAAAAGAGUACGGGUCUGAGUCCCGUACGGACCG [C5U G10A A20C G41A C46G G48A U54C C55U A70C] | 0.647
2 | GUUCUGUUGGCGUAAUCGUAACGCGGCUCCCUCCUAAGGAGAAGACUGCGGGUUCGAGUCCCGUACAGAACG [C5U G17C U26G G67A] | 0.565
3 | GUUCUGUUGACGUAAUGGUAACGCGUGUCCCUCCUAAGGAGAAGACUGCGGGUUCGAGUCCCGUACGGAACG [C5U G10A C27G] | ≤ 0.5
4 | GUUCUGUUGGCCUAAUGGUAACGCGUCUCCCUCCUAAGGAGAGGACUGCGGGUUCAAGUCCCGUACGGAACG [C5U G12C A43G G56A] | ≤ 0.5
5 | GUUCUGUUGGCGUAAUCGUAACGCGUCUCGCUCCUAAGGAGAAGACUGCGGGUUGGAGUCCCGUACGGAACG [C5U G17C C30G C55G] | ≤ 0.5
6 | GUUCUGUUGACGUAAUGGUAAUGCGUCUCCCUCCUAAGGGGAAGACUGCGGGUUCCAGUCCCGUAAGGAACG [C5U G10A C22U A40G G56C C66A] | ≤ 0.5
7 | GUUCUGUUCGCGUAAUGGUAACGCGUCUCCCUCCUAAGGAGGAGACUGCGGGUUCGAGUCCCGUACGGAACG [C5U G9C A42G] | 0.626
8 | GUUCUGUUGACGUAAUGGUAGCGCGUCUCCCUCCUAAGGAGAAGACUGCGGGUUCGAGUCCCGUACGGAACG [C5U G10A A21G] | 0.59
9 | GUUCUGUUGCCGUAAUGGUAACGCGUCUCUCUCCUAAGGAGAAGACUGCGGGUUCGAGUCCCGUACGGAACG [C5U G10C C30U] | ≤ 0.5
10 | GUUCUGUUGACGUAAUGGUAGCGCGUCUCCCUCCUAAGGUGAAGACUGCGGGUUCGAGUCCCGUACGGAACG [C5U G10A A21G A40U] | ≤ 0.5
11 | GUUCUGUUGGCCUAAUGGAAACGCGUCUCCCUCCUAAGGAGAAGACUGCGGGUUCGAGUCCCGUACGGAACG [C5U G12C U19A] | ≤ 0.5
12 | GUUCUGUUGACGUAAUGGUAACGCGUCUCCCUCCUAAGGAGAAGAAUGCGGGUUCGAGUCCCGUACGGAACG [C5U G10A C46A] | ≤ 0.5
13 | GUUCUGUUGGCAUAAUGGUAACGCGUCUCCCUCCUAAGGAGAAGACGGUGGGUUCGAGUCCCGUACGCAACG [C5U G12A U47G C49U G68C] | ≤ 0.5
14 | GUUCUGUUGACGUAAUGGUAACGCGUCUCCCUCCUGAGGAGAACACUGCGGGUUCGAGUCCCGUACGGAACG [C5U G10A A36G G44C] | ≤ 0.5
15 | GUUCUGUUCGCGUACUGGUAACGCGUCUCCCUCCUAACGAGAAGACUGGGGGUUCGAGUCCCGUACGCAACG [C5U G9C A15C G38C C49G G68C] | ≤ 0.5
16 | GUUCUGUUAGCGAAAUGGUAACGCGUCUCCCUCCUCAGGAGAAGACUGCCGGUUCGAGUCCCGUACGGAACG [C5U G9A U13A A36C G50C] | ≤ 0.5
17 | GUUCUGUUGACGUAAUGGUAACGCGUGUCCCUCCUAAGGAGAAGACUGCGGGUUCGGGUCCCGUACGGAACG [C5U G10A C27G A57G] | 0.541
18 | GUUCUGUUGGCGUAAUCGUAACGCGUCUCACUCCUAAGGAGAAGACUGCGGGUUCGCGUCCCGUACGGAACG [C5U G17C C30A A57C] | ≤ 0.5
19 | GUUCUGUUCGCGUAAUGGUAACGCGUCUCCCUCCUAAGGAGAAGACUGCGGGUUCGAGUCCCGAACGGAACG [C5U G9C U64A] | 0.577

Row | Variant | yeast fitness
20 | GUUCUGUUGGCGUAAUUGUAACGCGUCUCCCUCCUAAGGAGAAGACUGCGGGUUCGAGUCCCGUACGGAUCG [C5U G17U A70U] | ≤ 0.5
21 | GUUCUGUUGGCGUAAUCGUAACGCGGCUCCCUCCUAAGGAGAAGACUGCGGGUUCGAGUCCCGUACGGAACG [C5U G17C U26G] | 0.511
22 | GUUCUGUUGCCGUGAUGGUAACGCGUCUCCCUCCUAAGGAGAAGAGUGCGGGUUCGAGUCCUGUACGGAACG [C5U G10C A14G C46G C62U] | 0.593
23 | GUUCUGUUGACGUAAUGGUAACGCGUCUCCCUCCUAAGGAGAAGACUGCGGGUUCGAGUCCGGUAGGGAACG [C5U G10A C62G C66G] | ≤ 0.5
24 | GUUCUGUUGGCGUAAUAGUAGCGCGUCUCCCUCCUAGGCAGAACAAUGCGGGUCCGAGUCCCGUCCGGAACG [C5U G17A A21G A37G G39C G44C C46A U54C A65C] | ≤ 0.5
25 | GUUCUGUUAGCGUAAUGGUAACGCGCCUCCCUCCUAAGGAGAAGACUGCGGGUUCGAGUCCCGUACUGAACG [C5U G9A U26C G67U] | ≤ 0.5
26 | GUUCUGUUGGCCUAAUGGUAACGCGUCUCCCUCCUAAGGCGAAGACUGCGGGUUCCAGUCCCGUACGGAACG [C5U G12C A40C G56C] | ≤ 0.5
27 | GUUCUGUUGACGUAAUGGUAACGCGUCUCCCUCCUAACGAGAAGACUGCGGGUUCGAGUCCCGUACGGAACG [C5U G10A G38C] | ≤ 0.5
28 | GUUCUGUUGACGUAAUGGUGACGCGUCUCCCUCCUUAGGAGACGACUGCGGGUUCGAGUCCCGUACGGAACG [C5U G10A A20G A36U A43C] | ≤ 0.5
29 | GUUCUGUUGGCGUAAUCGUAACGCGUCUCCCUCCUAAGGAGAAGACUGCGGAUUCGAGUCCCGUACGGAACG [C5U G17C G52A] | 0.61
30 | GUUCUGUUGCCGUAAUGGUAUUGUGUCUCCCCCCUAAGGAGAAGAUUGCGGGUUCGAGUCGCGUACGGAACG [C5U G10C A21U C22U C24U U32C C46U C61G] | ≤ 0.5
31 | GUUCUGUUGGCGUAAUAGUAACGCGUCUCCCUCCUAAGGAGAAGACUGCGGGUUAGAGUCCCGUACAGAGCG [C5U G17A C55A G67A A70G] | ≤ 0.5
32 | GUUCUGUUGGCGUAAUAGUAACGCGUCUCCCUCCUAAGGAGAAGACUGGGGGUUCGAGUACCGUACGGAACG [C5U G17A C49G C60A] | ≤ 0.5
33 | GUUCUGUUGGCGUAAUAGUAACGCGUCUCCCUACUAAGGAGAAGACUGUGGGUUCGAGUCCCGUAUGGAACG [C5U G17A C33A C49U C66U] | ≤ 0.5
34 | GUUCUGUUGGCGUAAUCCUAACGCGUCUCCCUCCUAAGGAGAAGACUGCGGGUUCGAGUGGCGUACGGAACG [C5U G17C G18C C60G C61G] | ≤ 0.5
35 | GUUCUGUUGGCAUAAUGGUAAUGCGUCUCCCUUCUAAGGAGAAGACUGCGGGUUCGAGUCCCGUACGGAACG [C5U G12A C22U C33U] | ≤ 0.5
36 | GUUCUGUUGCCGUAAUGGUAACGCGUCUCCCUCAUAAGGAGAAGACUGCGGGUUCGUGUCCCGUACCGAACG [C5U G10C C34A A57U G67C] | ≤ 0.5
37 | GUUCUGUUGCCGUAAUGGUAUUGCGUCUCCCCCCUAAGGAGAAGAUUGCGGGUUCGAGUCGCGUACGGAACG [C5U G10C A21U C22U U32C C46U C61G] | ≤ 0.5
38 | GUUCUGUUGACGUAAUGGUAACGCGUCUCCCUCCUAAGGCGAAGACUGCAGGUUCGAGUCCCGUACGGAACG [C5U G10A A40C G50A] | ≤ 0.5
